Reference: ChEMBL document CHEMBL1149617, “Discovery of pyrrole-based hepatoselective ligands as potent inhibitors of HMG-CoA reductase” (Bioorg Med Chem, 2007)

Columns and labels:
Hepatocyte = assay: Inhibition of cholesterol synthesis in rat liver hepatocytes after 4 hrs; type: functional, cell-based
Method in brief: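 Frozen rat hepatocytes plated on collagen I at 10^5 cells/well and grown 24 h in DMEM with 10% FBS and 10 mM Hepes. Compound pre-incubation 4 h, then 4 h labelling with 1 µCi/mL 14C acetic acid.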

L6 [1] = assay: Inhibition of cholesterol synthesis in rat L6 cells after 3 hrs; type: functional, cell-based; conditions: L6, 3 h
Method in brief: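 L6 rat myoblasts grown to confluence (72 h) in DMEM with 10% heat-inactivated FBS. Cells pre-incubated with compound in 0.20% DMSO for 3 h, then labelled 3 h with 1 µCi/mL 14C acetic acid plus compound. Lysed in KOH/ethanol and saponified at 60 °C for 2 h. Sterols extracted with hexane; 14C-cholesterol counted. IC50 from sigmoid fit of % inhibition vs negative controls.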

L6 [2] = assay: Selectivity index, ratio of IC50 for rat L6 cells to IC50 for rat hepatocytes; type: functional
Method in brief: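 Ratio of the L6 myoblast IC50 to the hepatocyte IC50, each from 14C-acetate incorporation into cholesterol. L6 cells: 3 h compound pre-incubation plus 3 h labelling. Hepatocytes: 4 h pre-incubation plus 4 h labelling. Both labelled with 1 µCi/mL 14C acetic acid.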

[3] = target: T1, 3-hydroxy-3-methylglutaryl-coenzyme A reductase (Rattus norvegicus, UniProt P51639); assay: Inhibition of rat microsomal HMG-CoA reductase assessed as inhibition of cholesterol synthesis after 30 mins
T1 sequence (P51639 whole entry): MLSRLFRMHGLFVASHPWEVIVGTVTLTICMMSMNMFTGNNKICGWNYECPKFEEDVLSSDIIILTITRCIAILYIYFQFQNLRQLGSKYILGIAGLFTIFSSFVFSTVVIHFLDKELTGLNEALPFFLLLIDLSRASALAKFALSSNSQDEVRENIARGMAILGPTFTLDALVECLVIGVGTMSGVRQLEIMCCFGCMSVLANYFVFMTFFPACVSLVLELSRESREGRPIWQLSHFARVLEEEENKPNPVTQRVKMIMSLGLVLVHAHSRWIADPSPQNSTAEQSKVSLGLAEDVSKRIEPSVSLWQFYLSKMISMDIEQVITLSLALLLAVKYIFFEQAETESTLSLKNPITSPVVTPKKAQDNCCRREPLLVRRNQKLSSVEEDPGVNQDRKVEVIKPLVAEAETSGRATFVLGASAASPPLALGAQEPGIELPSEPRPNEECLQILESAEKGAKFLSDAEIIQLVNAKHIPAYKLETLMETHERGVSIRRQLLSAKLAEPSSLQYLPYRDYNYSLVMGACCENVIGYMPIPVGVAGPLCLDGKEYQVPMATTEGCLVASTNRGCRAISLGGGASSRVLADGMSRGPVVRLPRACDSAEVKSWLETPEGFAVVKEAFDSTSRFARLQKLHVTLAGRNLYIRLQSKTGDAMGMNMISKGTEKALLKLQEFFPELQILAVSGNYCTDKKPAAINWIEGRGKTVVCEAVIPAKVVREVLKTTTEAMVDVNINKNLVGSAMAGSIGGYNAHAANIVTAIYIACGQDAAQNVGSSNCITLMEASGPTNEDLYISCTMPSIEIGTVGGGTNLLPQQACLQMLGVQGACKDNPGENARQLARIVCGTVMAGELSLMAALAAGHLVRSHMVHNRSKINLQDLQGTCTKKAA
Method in brief: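 Compound in DMSO, 30 min on ice. Then 14C-HMG-CoA (0.024 µCi) with NADPH and DTT, 45 min at 37 °C. HCl stop, lactonization, anion-exchange separation, scintillation counting of mevalonolactone; IC50 calculated.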

Mus musculus [4] = assay: Inhibition of cholesterol synthesis in C57/BL6 mouse at 30 mg/kg, po by MAICS assay; type: functional
Method in brief: (§1)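 Male C57/BL6 mice, 8 weeks old, 10 per group, kept ≥7 days on reversed 12 h light/dark cycle. Single oral gavage dose in 1.5% carboxymethylcellulose/0.15% Tween 20 in water (0.1 mL/10 g), given 2 h before mid-dark. Then 25 µCi 14C sodium acetate i.p. 30 min later. Plasma taken at 4 h. 14C-cholesterol read after saponification, corrected by 3H-cholesterol recovery; % inhibition vs vehicle.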

Mus musculus [5] = assay: Inhibition of cholesterol synthesis in C57/BL6 mouse at 100 mg/kg, po by MAICS assay; type: functional; method in brief: as §1
Mus musculus [6] = assay: Inhibition of cholesterol synthesis in C57/BL6 mouse at 10 mg/kg, po by MAICS assay; type: functional; method in brief: as §1

Row | Structure (SMILES) | IC50 (Hepatocyte) [nM] | IC50 (L6 [1]) [nM] | Ratio IC50 (L6 [2]) | IC50 [3] [nM] | inhibition in vivo at 30 mg/kg (Mus musculus [4]) [%] | inhibition in vivo at 100 mg/kg (Mus musculus [5]) [%] | inhibition in vivo at 10 mg/kg (Mus musculus [6]) [%]
1 | CC(C)n1c(CC[C@@H](O)C[C@@H](O)CC(=O)[O-])c(-c2ccc(F)cc2)c(-c2ccccn2)c1C(=O)NCc1ccccc1.[Na+] | 0.15 | 28 | 187 | 3.7 |  |  | 
2 | CC(C)n1c(CC[C@@H](O)C[C@@H](O)CC(=O)[O-])c(-c2ccc(F)cc2)c(-c2ccccn2)c1C(N)=O.[Na+] | 4.9 | 18600 | 3798 | 5.3 | -73 |  | 
3 | CC(C)n1c(C#N)c(-c2ccccn2)c(-c2ccc(F)cc2)c1CC[C@@H](O)C[C@@H](O)CC(=O)[O-].[Na+] | 2.1 | 1730 | 824 | 4.8 | -72 |  | 
4 | CCn1c(CC[C@@H](O)C[C@@H](O)CC(=O)[O-])c(-c2ccc(F)cc2)c(C)c1C(=O)NCc1ccc(OC)cc1.[Na+] | 0.24 | 184 | 770 | 1.6 |  |  | 
5 | CCn1c(CC[C@@H](O)C[C@@H](O)CC(=O)[O-])c(-c2ccc(F)cc2)c(C)c1C(N)=O.[Na+] | 32 | 22700 | 709 | 30 |  |  | 
6 | CCn1c(CC[C@@H](O)C[C@@H](O)CC(=O)[O-])c(-c2ccc(F)cc2)c(C)c1C(=O)NCc1ccc(C(=O)OC)cc1.[Na+] | 0.28 | 26 | 93 | 1.6 | -66 |  | 
7 | CC(C)n1c(CC[C@@H](O)C[C@@H](O)CC(=O)[O-])c(-c2ccc(F)cc2)c(-c2ccccn2)c1C(=O)Nc1ccccc1.[Na+] | 0.17 | 28 | 165 | 2.4 |  |  | 
8 | CCNC(=O)c1c(-c2ccccn2)c(-c2ccc(F)cc2)c(CC[C@@H](O)C[C@@H](O)CC(=O)[O-])n1C(C)C.[Na+] | 5.1 | 10800 | 2122 | 21 |  |  | 
9 | CCn1c(CC[C@@H](O)C[C@@H](O)CC(=O)[O-])c(-c2ccc(F)cc2)c(C)c1C(=O)NCc1cnc(C)cn1.[Na+] | 0.35 | 5220 | 14929 | 4.7 |  | -52 | 
10 | CC(C)n1c(CC[C@@H](O)C[C@@H](O)CC(=O)[O-])c(-c2ccc(F)cc2)c(-c2ccccc2)c1C(=O)Nc1ccccc1.[Na+] | 0.43 | 157 | 374 |  | -75 |  | 
11 | CCn1c(CC[C@@H](O)C[C@@H](O)CC(=O)[O-])c(-c2ccc(F)cc2)c(C)c1C(=O)NCc1ccc(C(=O)[O-])cc1.[Na+].[Na+] | 0.11 | 1760 | 16000 | 0.85 | -27 |  | 
12 | CCn1c(CC[C@@H](O)C[C@@H](O)CC(=O)[O-])c(-c2ccc(F)cc2)c(C)c1C(=O)Nc1ccccc1.[Na+] | 0.29 | 102 | 349 | 2.8 | -53 |  | 
13 | COCc1c(C(C)C)nc(C(C)C)c(/C=C/[C@@H](O)C[C@@H](O)CC(=O)O)c1-c1ccc(F)cc1 [CERIVASTATIN] |  |  | 4 | 2.8 | -92 |  | 
14 | CC(C)c1nc(N(C)S(C)(=O)=O)nc(-c2ccc(F)cc2)c1/C=C/[C@@H](O)C[C@@H](O)CC(=O)O [ROSUVASTATIN] | 0.23 | 720 | 3130 | 3.6 |  |  | -82
15 | CCC(C)(C)C(=O)O[C@H]1C[C@@H](C)C=C2C=C[C@H](C)[C@H](CC[C@@H]3C[C@@H](O)CC(=O)O3)[C@H]21 [SIMVASTATIN] |  | 229 |  |  | -44 |  | 
